23 compounds from ChEMBL document CHEMBL1124612, “Synthesis and structure-activity relationships of a series of anxioselective pyrazolopyridine ester and amide anxiolytic agents” (J Med Chem, 1989) can be followed below.

Activity calls are given as the source filed them. No cut-off for these calls is given here.

The term inhibition denotes the drop in the measured response relative to a control, in per cent. The term IC50 denotes the concentration that inhibits the measured activity by half. For orientation: ED50 means the midpoint of the dose-response relation.

The target in data set [1] is T1, GABA-A receptor; anion channel (Rattus norvegicus) (UniProt O09028+P15431+P18506+P18508+P19969+P20236+P23574+P23576+P28471+P28473+P30191+P62813+P63079+P63138+Q91ZM7+Q9ES14). As to the kind of experiment: Displacement of [3H]flunitrazepam from GABA-A benzodiazepine receptor of rat cerebral cortex at 500 nM. It counts as tissue-based. A digest of the protocol: (§1)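 Rat cerebral cortex membranes were incubated with [3H]flunitrazepam in the presence of the test agent at a single concentration (nM), run in triplicate with under 7% variation between values. Binding is reported as % inhibition of [3H]flunitrazepam binding.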
On the technique in general: Loss of bound radioactivity is the signal in a displacement assay; it reports binding, not function.

For data set [2], the system named is Rattus norvegicus. As to the kind of experiment: Minimum effective dose (po) tested for its anxiolytic activity in rat using the shock-induced suppression of drinking (SSD) test. The note with it: read-out: MED. In kind it is functional. Summed up: (§2)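 Rats (n = 8 per dose) were dosed orally at one or more levels and then run in the shock-induced suppression of drinking conflict test. MED is the dose producing a significant rise (p < 0.05, Student's t test) in mean shocks accepted relative to vehicle-treated controls.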

In data set [3] the target is T1, GABA-A receptor; anion channel (Rattus norvegicus). As to the kind of experiment: Displacement of [3H]flunitrazepam from GABA-A benzodiazepine receptor of rat cerebral cortex at 5000 nM. It counts as tissue-based. A digest of the protocol: as §1
The test system of data set [4] is Rattus norvegicus. As to the kind of experiment: Minimum effective dose (ip) tested for its anxiolytic activity in rat using the shock-induced suppression of drinking (SSD) test; NS is No Significant activity at 160 mg/Kg. It counts as functional, organism-based. Summed up:
(§3)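 Shock-induced suppression of drinking (Vogel-type conflict) in rats, with compounds given intraperitoneally at one or more dose levels, 8 rats per dose. MED is the lowest dose giving a significant increase (p < 0.05, Student's t test) in the mean number of shocks taken versus vehicle control.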

Data set [5] relates to Rattus norvegicus. Nature of the data set: Minimum effective dose (ip) tested for its anxiolytic activity in rat using the shock-induced suppression of drinking (SSD) test; NS is No Significant activity at 50 mg/Kg. In kind it is functional, organism-based. A digest of the protocol:
as §3

Data set [6] deals with Rattus norvegicus. Nature of the data set: Minimum effective dose (ip) tested for its anxiolytic activity in rat using the shock-induced suppression of drinking (SSD) test; NS is No Significant activity at 25 mg/Kg. It counts as functional, organism-based. Summed up: as §3
For data set [7], the system named is GABA-A receptor; anion channel. Nature of the data set: Inhibition of [3H]flunitrazepam binding to GABA-A benzodiazepine receptor of rat cerebral cortex at 500 nM. In kind it is tissue-based. A digest of the protocol:
as §1

Data set [8] has as its target GABA-A receptor; anion channel. Nature of the data set: (§4) Inhibition of [3H]flunitrazepam binding to GABA-A benzodiazepine receptor of rat cerebral cortex. In kind it is tissue-based. Summed up: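 [3H]Flunitrazepam displacement from rat cerebral cortex benzodiazepine receptors, run in triplicate with under 7% variation between values. IC50 is the concentration (nM) giving half-maximal inhibition of binding, determined from three or more concentrations.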

Data set [9] concerns Rattus norvegicus. As to the kind of experiment: Minimum effective dose (ip) tested for its anxiolytic activity in rat using the shock-induced suppression of drinking (SSD) test; NS is No Significant activity at […]. It counts as functional, organism-based. A digest of the protocol:
as §3

The target of data set [10] is GABA-A receptor; anion channel. Described as §4. In kind it is tissue-based. This is another data set of the same source.
Data set [11] has as its target T1, GABA-A receptor; anion channel (Rattus norvegicus). Nature of the data set: Displacement of [3H]flunitrazepam from GABA-A benzodiazepine receptor of rat cerebral cortex at 800 nM. It counts as tissue-based. Summed up:
as §1

For data set [12], the system named is Rattus norvegicus. Nature of the data set: Minimum effective dose (po) tested for its anxiolytic activity in rat using the shock-induced suppression of drinking (SSD) test; NS is No Significant activity at 100 MG/kG. The note with it: 100 M. It counts as functional, organism-based. A digest of the protocol:
as §2

Data set [13] addresses GABA-A receptor; anion channel. Nature of the data set: Inhibition of [3H]flunitrazepam binding to GABA-A benzodiazepine receptor of rat cortex.
The nature of data set [14]: Ethanol interaction ratio (EIR) of the compound. It counts as ADME. Summed up:
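Ratio computed as rat rotorod ED50 for drug given with ethanol (mg/kg) divided by the SSD minimum effective dose (mg/kg), both orally. The SSD MED is the lowest dose (N=8/dose) giving a significant rise (p < 0.05, Student's t test) in mean shocks taken versus vehicle in the rat shock-induced suppression of drinking test.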

The species entered for data set [15] is Rattus norvegicus. As to the kind of experiment: Compound was tested for activity against ethanol-induced impairment of rota rod performance in rat. It counts as functional.
Data set [16] concerns Rattus norvegicus. As to the kind of experiment: Compound was tested in vivo for antagonistic activity against metrazole-induced convulsions in rat. In kind it is functional.
The species named for data set [17] is Rattus norvegicus. Nature of the data set: Sedative liability index (SLI) to indicate the separation between the anxiolytic and ataxic doses in rats. It counts as functional. A digest of the protocol: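 Ratio computed as rat rotorod ED50 (mg/kg) divided by the SSD minimum effective dose (mg/kg), with both given orally. The SSD MED is the lowest dose (N=8/dose) giving a significant increase (p < 0.05, Student's t test) in mean shocks taken over vehicle control in the rat shock-induced suppression of drinking test.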

Data set [18] has as its system Rattus norvegicus. Nature of the data set: Compound was tested in vivo for activity to induce sedation or ataxia in rat using rotarod test. It counts as functional.
The target of data set [19] is GABA-A receptor; anion channel. Nature of the data set: Inhibition of [3H]flunitrazepam binding to GABA-A benzodiazepine receptor of rat cerebellum. It counts as tissue-based.
A further data set relates to Monkey. As to the kind of experiment: Compound was tested for activity using primate conflict test in monkey. It counts as functional. The note with it: Cercopithecidae, in Primates; read-out: MED.
The subject of data set [20] is GABA-A receptor; anion channel. Nature of the data set: Inhibition of [3H]flunitrazepam binding to GABA-A benzodiazepine receptor of rat cerebral cortex (Not Significant at 5000 nM). In kind it is tissue-based. A digest of the protocol: as §1
The subject of data set [21] is Rattus norvegicus. As to the kind of experiment: Minimum effective dose (ip) tested for its anxiolytic activity in rat using the shock-induced suppression of drinking (SSD) test. The note with it: read-out: MED. In kind it is functional. Summed up:
as §3

Data set [22] has as its system Rattus norvegicus. Nature of the data set: Minimum effective dose (ip) tested for its anxiolytic activity in rat using the shock-induced suppression of drinking (SSD) test; NS is No Significant activity at 5 mg/Kg. It counts as functional, organism-based. A digest of the protocol:
as §3

Data set [23] concerns Rattus norvegicus. Nature of the data set: Minimum effective dose (po) tested for its anxiolytic activity in rat using the shock-induced suppression of drinking (SSD) test; NS is No Significant activity at 50 mg/Kg. In kind it is functional, organism-based. A digest of the protocol:
as §2

The test system of data set [24] is Rattus norvegicus. As to the kind of experiment: Minimum effective dose (po) tested for its anxiolytic activity in rat using the shock-induced suppression of drinking (SSD) test; NS is No Significant activity at […]. In kind it is functional, organism-based. Summed up:
as §2

In data set [25] the target is T1, GABA-A receptor; anion channel (Rattus norvegicus). As to the kind of experiment: Displacement of [3H]flunitrazepam from GABA-A benzodiazepine receptor of rat cerebral cortex at 50 nM. In kind it is tissue-based. A digest of the protocol: as §1
Data set [26] concerns Rattus norvegicus. As to the kind of experiment: Minimum effective dose (ip) tested for its anxiolytic activity in rat using the shock-induced suppression of drinking (SSD) test; NS is No Significant activity at 25 mg/KG. In kind it is functional, organism-based. Summed up:
as §3

For data set [27], the species on record is Rattus norvegicus. As to the kind of experiment: Compound was tested for activity against ethanol-induced impairment of rotarod performance in rat. It counts as functional. Background: The rotarod test checks motor coordination on a turning rod.

In [1], `C=CCNC(=O)c1cnc2c(cnn2CCC#CC)c1NC(=O)CC` came in with an inhibition of 28%. For the same compound, in the data set with Rattus norvegicus [2], the minimal effective dose was 1.6 mg/kg.
In the case of `CCOC(=O)c1cc2cnn(CC)c2nc1C`, the inhibition in [3] worked out at 14%. Moreover, the NS entry in the data set on Rattus norvegicus [4] is “inactive”.
On to `CCCCCn1ncc2c(N)cc(C)nc21`, for which the minimal effective dose result in the data set with Rattus norvegicus [5] was “inactive”. The inhibition in data set [3] stood at 13%.
`CCCCCn1ncc2c(N)c(C(=O)OCC(C)C)c(C)nc21` yielded an inhibition in [1] of 55%. The MED entry in the data set with Rattus norvegicus [6] is “inactive”.
Consider `CCCCCn1ncc2c(N)c(C(=O)OC(C)C)c(C)nc21`, for which, in [3], the inhibition came out at 48%. The minimal effective dose in the data set on Rattus norvegicus [2] stood at 50 mg/kg.
Turning to `CCCCCn1ncc2c(O)c(C(=O)OCC)c(C)nc21`, in the data set on Rattus norvegicus [5], the minimal effective dose result was “inactive”. In addition, in [7], the IC50 result was “Not Active”.
On to `CCCCCn1ncc2c(N)c(C(=O)OC)c(C)nc21`, for which, in data set [3], the inhibition amounted to 54%.
With `C#CCCCn1ncc2c(N)c(C(=O)NCC=C)cnc21`, in [8], the IC50 amounted to 9.3 nM. Moreover, in the data set with Rattus norvegicus [2], the minimal effective dose was 6.3 mg/kg.
Take `CCCCCn1ncc2c(N)c(C(=O)OCC)c(CC)nc21`: in the data set on Rattus norvegicus [9], the MED entry is “inactive”. The half-maximal inhibitory concentration (IC50) in data set [10] amounted to 302 nM.
In the case of `C=CCCOC(=O)c1c(C)nc2c(cnn2CCCCC)c1N`, the MED result with Rattus norvegicus [5] was “inactive”. Further, the IC50 in data set [10] was 174 nM.
On to `CCOC(=O)c1c(C)nc2c(cnn2CC)c1N(C)C`, for which the inhibition in [11] turned out to be 13%. For the same compound, in the data set on Rattus norvegicus [6], the MED result was “inactive”.
As for `C=CCOC(=O)c1cnc2c(cnn2CCCCC)c1N`, the MED entry in the data set on Rattus norvegicus [12] is “inactive”. In data set [10], the IC50 amounted to 16 nM.
Turning to `C=CCNC(=O)c1cnc2c(cnn2CCC#CC)c1N`, the IC50 was found to be 81 nM in data set [13], 19 nM in data set [19] and 81 nM in data set [10]. For the same compound, the EIR in data set [14] stood at 3.9. The ED50 in the data set filed under Rattus norvegicus [15] was 3.1 mg/kg; in the data set on Rattus norvegicus [16], 1 mg/kg; with Rattus norvegicus [18], 25.1 mg/kg. This compound showed an SLI in the data set listed under Rattus norvegicus [17] of 31.4. In addition, the results for the minimal effective dose in the data set on Rattus norvegicus [2] and in the data set on Monkey were 0.8 mg/kg and 3.1 mg/kg, respectively.
`CCOC(=O)c1c(C)nc2c(c(C)nn2CC)c1N`: the IC50 entry in data set [20] is recorded as “Not Active”. Also, the MED result in the data set on Rattus norvegicus [6] is “inactive”.
As for `CCNc1c(C(=O)OCC)c(C)nc2c1cnn2CC`, in the data set on Rattus norvegicus [21], the minimal effective dose worked out at 25 mg/kg. In addition, the IC50 result in data set [20] is on record as “Not Active”.
For the compound `CCCNc1c(C(=O)OCC)c(C)nc2c1cnn2CC`, the IC50 entry in [20] is listed as “Not Active”. In the data set on Rattus norvegicus [22], the MED result is “inactive”.
`CCCCCn1ncc2c(N)c(C(=O)NCCCC)c(C)nc21`: the MED entry in the data set with Rattus norvegicus [23] is “inactive”. For the same compound, the inhibition in [3] is 31%.
With `CCCCCn1ncc2c(N)c(C(=O)OCC)c(C(C)C)nc21`, in the data set with Rattus norvegicus [24], the MED entry is “inactive”. In addition, the inhibition in data set [1] turned out to be 54%.
For `CCOC(=O)c1c(C)nc2c(cnn2CCC(C)(C)C)c1N`, the minimal effective dose entry with Rattus norvegicus [5] was “inactive”. The compound further had an inhibition in data set [1] of 38%.
In the case of `CCCCCn1ncc2c(N)c(C(=O)O)c(C)nc21`, the half-maximal inhibitory concentration (IC50) result in data set [20] is “Not Active”. The minimal effective dose entry in the data set on Rattus norvegicus [5] is “inactive”.
As to `C=CCNC(=O)c1c(C)nc2c(cnn2CCCCC)c1N`, in [25], the inhibition stood at 0%. The minimal effective dose in the data set on Rattus norvegicus [2] was found to be 50 mg/kg.
For the compound `C=CCOC(=O)c1c(C)nc2c(cnn2CC=C(C)C)c1N`, in the data set with Rattus norvegicus [26], the MED entry is “inactive”. Also, the IC50 in [10] turned out to be 6.4 nM.
Regarding `CN1C(=O)CN=C(c2ccccc2)c2cc(Cl)ccc21` [DIAZEPAM], the ED50 in the data set listed under Rattus norvegicus [27] worked out at 2.5 mg/kg; in the data set with Rattus norvegicus [16], 8.4 mg/kg; with Rattus norvegicus [18], 10.2 mg/kg. The EIR in data set [14] was 0.5. This compound yielded an SLI in the data set listed under Rattus norvegicus [17] of 2. Besides, the results for the minimal effective dose with Rattus norvegicus [2] and with Monkey were 5 mg/kg and 1.6 mg/kg, respectively.
